Molecules are shown by their SMILES. Activity calls are given as the source filed them. No cut-off for these calls is given here.

The test system of one test is Mus musculus. The experiment in a line: Antidiabetic activity in fasted ob/ob mouse assessed as reduction in blood glucose AUC compound administered orally 30 mins prior glucose challenge by oral glucose tolerance test relative to control. In kind it is functional, organism-based. In outline: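 OGTT in fasted ob/ob mice with oral doses of 0.3, 1, 3 and 10 mg/kg; blood glucose AUC compared to vehicle by two-way ANOVA.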
Regarding `CCn1nccc1Oc1cc(C[C@H]2C[C@](C)(O)C2)cnc1NC(=O)NC`, the Activity result was “Dose-dependent effect”.

The subject of a further test is Mus musculus. The test is described as follows: Antidiabetic activity in C57Bl/6 mouse assessed as reduction in blood glucose AUC at 30 mg/kg, po administered 30 mins prior glucose challenge by oral glucose tolerance test. The class given is functional, organism-based. On the set-up: dose 30 mg/kg. In outline:
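Oral dose–response OGTT in C57Bl/6 mice at 3, 10 and 30 mg/kg; blood glucose area-under-curve assessed; significance versus vehicle by two-way ANOVA.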
For `CCn1nccc1Oc1cc(CC2CCOCC2)cnc1NC(=O)NC`, the result was Active.

The target in the next test is T1, Hexokinase-4 (Homo sapiens) (UniProt P35557).
T1 sequence (whole entry): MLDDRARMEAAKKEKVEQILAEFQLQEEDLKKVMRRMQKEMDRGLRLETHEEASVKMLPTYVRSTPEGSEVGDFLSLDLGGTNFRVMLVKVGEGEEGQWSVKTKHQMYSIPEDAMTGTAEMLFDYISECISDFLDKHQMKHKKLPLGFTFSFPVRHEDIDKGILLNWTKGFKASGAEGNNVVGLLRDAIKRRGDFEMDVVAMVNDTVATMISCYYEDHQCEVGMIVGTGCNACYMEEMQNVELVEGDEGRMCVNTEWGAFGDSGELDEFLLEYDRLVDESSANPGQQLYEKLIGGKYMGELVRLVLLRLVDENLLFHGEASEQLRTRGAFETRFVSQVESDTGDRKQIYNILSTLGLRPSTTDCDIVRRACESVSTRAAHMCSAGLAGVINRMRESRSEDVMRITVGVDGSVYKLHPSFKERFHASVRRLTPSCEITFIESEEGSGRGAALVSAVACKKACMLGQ
The test is described as follows: Activity of activated human recombinant Glucokinase assessed as maximum glucose phosphorylation measured over 5 mins by spectrophotometry relative to unactivated enzyme. The essentials: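 Recombinant human GK; V_max is the maximal velocity of glucose phosphorylation by activated GK divided by that of unactivated GK; n = 2.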
In the case of `CCn1nccc1Oc1cc(CC2CCOCC2)cnc1NC(=O)NC`, the Ratio amounted to 0.8.
Take `CCn1nccc1Oc1cc(C(O)C2CCOCC2)cnc1NC(=O)NC` (stereo unspecified): the Ratio turned out to be 0.82.
`CCn1nc(COC)cc1Oc1cc(CC2CCOCC2)cnc1NC(=O)NC`: the Ratio was 0.71.
In the case of `CCc1ncccc1Oc1cc(CC2CCOCC2)cnc1NC(=O)NC`, the Ratio came out at 0.75.
Take `CCn1nccc1Oc1cc(CCCC(C)(C)O)cnc1NC(=O)NC`: the Ratio was 0.75.
In the case of `CCn1nccc1Oc1cc(C[C@H]2C[C@@](C)(O)C2)cnc1NC(=O)NC`, the Ratio was determined as 0.8.
With `CCn1nccc1Oc1cc(CCCCOC)cnc1NC(=O)NC`, the Ratio came to 0.83.
In the case of `CCn1nccc1Oc1cc(C[C@H]2CC[C@@](C)(O)CC2)cnc1NC(=O)NC`, the Ratio was 0.82.
Take `CCc1ncccc1Oc1cc(CC2CCCCC2)cnc1NC(=O)NC`: the Ratio came to 0.73.
Turning to `CCc1ncccc1Oc1cc(CCCOC)cnc1NC(=O)NC`, the Ratio was 0.78.
Consider `CCn1nccc1Oc1cc(C[C@H]2C[C@@H](O)C2)cnc1NC(=O)NC`, for which the Ratio was determined as 0.88.
Take `CCn1nccc1Oc1cc(C[C@@H]2CCO[C@@H](COC)C2)cnc1NC(=O)NC`: the Ratio worked out at 0.78.
Regarding `CCn1nccc1Oc1cc(CN2CCOCC2)cnc1NC(=O)NC`, the Ratio is 0.78.
For the molecule `CCn1nccc1Oc1cc(C[C@H]2CC[C@@H](O)CC2)cnc1NC(=O)NC`, the Ratio came out at 0.66.
Regarding `CCc1ncccc1Oc1cc(CCCCO)cnc1NC(=O)NC`, the Ratio is 0.86.
Turning to `CCc1ncccc1Oc1cc(CCCC(C)(C)O)cnc1NC(=O)NC`, the Ratio was 0.73.
Still for that read-out and setting: for `CCc1ncccc1Oc1cc(CC(C)C)cnc1NC(=O)NC` the value was 0.82; for `CCn1nccc1Oc1cc(C[C@H]2CCO[C@H](COC)C2)cnc1NC(=O)NC`, 0.76; for `CCn1nccc1Oc1cc(C[C@H]2C[C@H](O)C2)cnc1NC(=O)NC`, 0.96.
Same read-out and setting: for `CCn1nccc1Oc1cc(C[C@H]2CC[C@](C)(O)CC2)cnc1NC(=O)NC` the value was 0.71.
In the case of `CCOCCc1cnc(NC(=O)NC)c(Oc2cccnc2CC)c1`, the Ratio came to 0.7.
Take `CCn1nccc1Oc1cc(C[C@H]2CC[C@H](O)CC2)cnc1NC(=O)NC`: the Ratio stood at 0.79.
Regarding `CCc1ncccc1Oc1cc(CCCCOC)cnc1NC(=O)NC`, the Ratio was 0.74.
For `CNC(=O)Nc1ncc(CC2CCOCC2)cc1Oc1ccnn1C(C)C`, the Ratio was determined as 0.6.

(Values after ChEMBL document CHEMBL3351938, “C5-Alkyl-2-methylurea-Substituted Pyridines as a New Class of Glucokinase Activators” (ACS Med Chem Lett, 2014).)
